Experimental data as given in ChEMBL document CHEMBL3352177, “C-glycoside mimetics inhibit glioma stem cell proliferation, migration, and invasion” (J Med Chem, 2014).

Key:
[1] = test system: C6; assay: Antimigratory activity against rat C6 cells on matrix containing laminin after 24 hrs by 2-D migration assay; assay type: functional, cell-based
Method in brief: (§1)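 Boyden chamber 2D migration toward serum over 24 h on fibronectin, vitronectin or laminin matrix. Cells in DMEM with 0.1% BSA in the upper compartment with or without compound; 10% FCS medium below. Gli4/Gli7 taken from neurosphere cultures. Migrated cells methanol-fixed, crystal violet stained, counted at ×200. Ki from Hill equation fit; ≥3 independent experiments, each point in quadruplicate.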

[2] = Antiproliferative activity against human HuH7 cells after 48 to 72 hrs by MTT assay; assay type: functional, cell-based; details: Huh-7
Method in brief: (§2)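 MTT assay read 48 and 72 h after compound addition. Cell lines grown in DMEM with 10% heat-inactivated FCS, 2 mM L-glutamine, 1 mM sodium pyruvate; GBM stem cells grown as nonadherent neurospheres. IC50 by Hill equation fit; ≥3 independent experiments, each point repeated six times.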

[3] = Antiproliferative activity against human Caco2 cells after 48 to 72 hrs by MTT assay; assay type: functional, cell-based; details: Caco-2; method in brief: as §2
[4] = Cytotoxicity against rat cortical neurons at 100 uM by MAP2 immunofluorescence assay; details: cortical neurone
Method in brief: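 Rat E17 embryonic cortical neurons cultured 17 days, treated 48 h; then 5 μg/mL Hoechst 33342 and 10 μM propidium iodide for 30 min at 37 °C, PBS wash, 4% paraformaldehyde fixation. Fluorescence read on plate reader and by camera imaging; MAP2 immunofluorescence imaged; Triton X-100 (2%) control; mean % PI uptake from three wells per condition.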

[5] = Antiinvasive activity against human Gli7 cells after 48 hrs by matrigel assay; assay type: functional, cell-based
[6] = test system: DU-145; assay: Antiproliferative activity against human DU145 cells after 48 to 72 hrs by MTT assay; assay type: functional, cell-based; method in brief: as §2
[7] = test system: SNB-75; assay: Antimigratory activity against human SNB75 cells on matrix containing vitronectin after 24 hrs by 2-D migration assay; assay type: functional, cell-based; method in brief: as §1
[8] = test system: SNB-75; assay: Antimigratory activity against human SNB75 cells on matrix containing fibronectin after 24 hrs by 2-D migration assay; assay type: functional, cell-based; method in brief: as §1
[9] = test system: A-431; assay: Antiproliferative activity against human A431 cells after 48 to 72 hrs by MTT assay; assay type: functional, cell-based; method in brief: as §2
[10] = Cytotoxicity against rat cortical neurons at 100 uM using propidium iodide by flow cytometry; details: cortical neurone
[11] = Antimigratory activity against human Gli7 cells on matrix containing fibronectin after 24 hrs by 2-D migration assay; assay type: functional, cell-based; method in brief: as §1
[12] = test system: MDA-MB-435; assay: Antiproliferative activity against human MDA-MB-435 cells after 48 to 72 hrs by MTT assay; assay type: functional, cell-based; method in brief: as §2
[13] = Antiinvasive activity against human Gli4 cells after 48 hrs by matrigel assay; assay type: functional, cell-based
[14] = test system: C6; assay: Antiproliferative activity against rat C6 cells after 48 to 72 hrs by MTT assay; assay type: functional, cell-based; method in brief: as §2
[15] = Antimigratory activity against human Gli4 cells on matrix containing vitronectin after 24 hrs by 2-D migration assay; assay type: functional, cell-based; method in brief: as §1
[16] = test system: SNB-75; assay: Antiproliferative activity against human SNB75 cells after 48 to 72 hrs by MTT assay; assay type: functional, cell-based; method in brief: as §2
[17] = Antimigratory activity against human Gli7 cells on matrix containing vitronectin after 24 hrs by 2-D migration assay; assay type: functional, cell-based; method in brief: as §1
[18] = Cytotoxicity against mouse astrocytes at 100 uM by MTT assay; assay type: cell-based; details: astrocyte
Method in brief: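 Primary astrocytes from day-2 newborn mouse cortex, kept 21 days (nonproliferative, GFAP-positive), exposed to compound up to 100 μM; viability by MTT assay.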

[19] = Antimigratory activity against human Gli4 cells on matrix containing fibronectin after 24 hrs by 2-D migration assay; assay type: functional, cell-based; method in brief: as §1
[20] = Antimigratory activity against human Gli7 cells on matrix containing laminin after 24 hrs by 2-D migration assay; assay type: functional, cell-based; method in brief: as §1
[21] = Antiproliferative activity against mouse B16F10 cells after 48 to 72 hrs by MTT assay; assay type: functional, cell-based; details: B16-F10; method in brief: as §2
[22] = test system: SNB-75; assay: Antimigratory activity against human SNB75 cells on matrix containing laminin after 24 hrs by 2-D migration assay; assay type: functional, cell-based; method in brief: as §1
[23] = test system: C6; assay: Antimigratory activity against rat C6 cells on matrix containing vitronectin after 24 hrs by 2-D migration assay; assay type: functional, cell-based; method in brief: as §1
[24] = test system: MDA-MB-231; assay: Antiproliferative activity against human MDA-MB-231 cells after 48 to 72 hrs by MTT assay; assay type: functional, cell-based; method in brief: as §2
[25] = Antiproliferative activity against human Gli7 cells after 48 to 72 hrs by MTT assay; assay type: functional, cell-based; method in brief: as §2
[26] = Antimigratory activity against human Gli4 cells on matrix containing laminin after 24 hrs by 2-D migration assay; assay type: functional, cell-based; method in brief: as §1
[27] = test system: C6; assay: Antimigratory activity against rat C6 cells on matrix containing fibronectin after 24 hrs by 2-D migration assay; assay type: functional, cell-based; method in brief: as §1
[28] = Antiproliferative activity against human Gli4F11 cells after 48 to 72 hrs by MTT assay

SMILES | Ki [1] [nM] | IC50 [2] [nM] | IC50 [3] [nM] | IC50 [6] [nM] | Ki [7] [nM] | Ki [8] [nM] | IC50 [9] [nM] | Ki [11] [nM] | IC50 [12] [nM] | IC50 [14] [nM] | Ki [15] [nM] | IC50 [16] [nM] | Ki [17] [nM] | Ki [19] [nM] | Ki [20] [nM] | IC50 [21] [nM] | Ki [22] [nM] | Ki [23] [nM] | IC50 [24] [nM] | IC50 [25] [nM] | other results
CC1(C)O[C@@H]2[C@H](O1)[C@@H](Nc1cccc3ccccc13)[P@](=O)(c1ccccc1)O[C@@H]2[C@H]1COC(C)(C)O1 | 77 | 6870 | > 100000 | > 100000 | 100 | 124 | 1340 | 16 | 4690 | 5740 | 36 | 3410 | 42 | 31 | 100 | > 100000 | 60 | 300 | 9810 | 2330 | Activity [4]: Toxic; Ki [5]: 46 nM; Activity [10]: Toxic; Ki [13]: 290 nM; Activity [18]: Toxic; Ki [26]: 22 nM; Ki [27]: 126 nM
CC[P@@]1(=O)O[C@H]([C@H]2COC(C)(C)O2)[C@@H]2OC(C)(C)O[C@@H]2[C@@H]1O | 25 | > 100000 | > 100000 | > 100000 | 66 | 19 | > 100000 | 64 | > 100000 | 8660 | 194 | 4920 | 438 | 100 | 1050 | > 100000 | 27 | 47 | > 100000 | 2500 | IC50 [28]: 3800 nM; Ki [26]: 239 nM; Ki [27]: 27 nM
